From ChEMBL document CHEMBL1156875, “Anti-influenza drug discovery: structure-activity relationship and mechanistic insight into novel angelicin derivatives” (J Med Chem, 2010)

What was measured:
[1] = Cytotoxicity against MDCK cells after 72 hrs; format: cell-based, Canis lupus familiaris; settings: dog
In short: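 Uninfected MDCK monolayers (seeded at 1.1 × 10^5 cells/mL, grown 24-30 h to about 90% confluency) exposed to graded compound concentrations for 72 h at 37 C. Read by formaldehyde fixation, 0.1% crystal violet staining and absorbance at 570 nm. CC50 = concentration reducing viability to 50% of control. Triplicate, repeated at least twice.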

Influenza A virus [2] = assay: Antiviral activity against human influenza A virus A/WSN/33 (H1N1) in MDCK cells assessed as reduction of virus-induced cytopathic effect; format: functional, organism-based; settings: A/WSN/1933(H1N1)
In short: (§1)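 MDCK cells (1.1 × 10^5 cells/mL in DMEM + 10% FBS) grown 24-30 h at 37 C to about 90% confluency. Virus (100 TCID50) premixed with serially diluted compound, adsorbed 1 h at 37 C. Overlay of serum-free DMEM with trypsin 2.5 μg/mL and 0.1% DMSO, then 72 h at 37 C. Formaldehyde fixation, crystal violet stain, A570. IC50 = 50% CPE reduction versus virus control. Triplicate, at least two runs.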

Influenza A virus [3] = assay: Antiviral activity against human influenza A virus A/TW/3446/04 (H3N2) in MDCK cells assessed as reduction of virus-induced cytopathic effect; format: functional, organism-based; in short: as §1
Influenza B virus [4] = assay: Antiviral activity against human influenza B virus B/TW/710/05 in MDCK cells assessed as reduction of virus-induced cytopathic; format: functional, organism-based; settings: B/TW/710/05, MDCK; in short: as §1
Influenza B virus [5] = assay: Antiviral activity against human influenza B virus B/TW/70325/05 in MDCK cells assessed as reduction of virus-induced cytopathic; format: functional, organism-based; settings: B/TW/70325/05, MDCK; in short: as §1
Influenza A virus [6] = assay: Antiviral activity against human influenza A virus A/TW/141/04 (H1N1) in MDCK cells assessed as reduction of virus-induced cytopathic effect; format: functional, organism-based; in short: as §1
Influenza B virus [7] = assay: Antiviral activity against human influenza B virus B/TW/99/07 in MDCK cells assessed as reduction of virus-induced cytopathic; format: functional, organism-based; settings: B/TW/99/07, MDCK; in short: as §1

Compound | CC50 at 72 h [1] [µM] | IC50 (Influenza A virus [2]) [µM] | also measured
Cc1cc(=O)oc2c1ccc1oc(C(=O)c3ccccc3)c(-c3cccc(C#N)c3)c12 | > 25 | 0.53 | 
O=C(c1ccccc1)c1oc2ccc3ccc(=O)oc3c2c1-c1ccccc1 | > 25 | 17.6 | 
Cc1cc(=O)oc2c1ccc1oc(C(=O)c3ccc([N+](=O)[O-])cc3)c(-c3ccccc3)c12 |  | > 6.25 | 
Cc1cc(=O)oc2c1ccc1oc(C(=O)c3ccco3)c(-c3ccccc3)c12 | > 25 | 0.41 | 
Cc1cc(=O)oc2c1ccc1oc(C(=O)c3ccccc3)c(-c3ccc4ccccc4c3)c12 | > 25 | 1.91 | 
Cc1cc(=O)oc2c1ccc1oc(C(=O)c3ccccc3)c(-c3cccc([N+](=O)[O-])c3)c12 | > 25 | 0.25 | 
CCc1cc(=O)oc2c1ccc1oc(C(=O)c3ccccc3)c(-c3ccccc3)c12 | > 25 | 0.24 | 
CCCOc1cccc(C(=O)c2oc3ccc4c(C)cc(=O)oc4c3c2-c2ccccc2)c1 | > 25 | 0.15 | 
Cc1cc(=O)oc2c1ccc1oc(C(=O)c3cccc(OCCO)c3)c(-c3ccccc3)c12 | > 25 | 6.09 | 
CCCc1c(C(=O)c2ccccc2)oc2ccc3c(C)cc(=O)oc3c12 | > 25 | 0.29 | 
C/C=C/C(=O)Oc1cccc2oc(C(=O)c3ccccc3)c(-c3ccccc3)c12 | > 25 | 20.8 | 
Cc1c(C)c2ccc3oc(C(=O)c4ccccc4)c(-c4ccccc4)c3c2oc1=O | > 25 | 0.29 | 
Cc1cc(=O)oc2c1ccc1oc(C(=O)c3ccccc3)c(-c3ccc(Cl)cc3)c12 | > 25 | 3.92 | 
Cc1cc(=O)oc2c1ccc1oc(C(=O)c3ccccc3)c(C)c12 | > 25 | 4.51 | 
CCCCCCc1c(C(=O)c2ccccc2)oc2ccc3c(C)cc(=O)oc3c12 | > 25 | 0.65 | 
COc1ccccc1C(=O)c1oc2ccc3c(C)cc(=O)oc3c2c1-c1ccccc1 | > 25 | 0.64 | 

Compound | CC50 at 72 h [1] [µM] | IC50 (Influenza A virus [2]) [µM] | also measured
O=C(c1ccccc1)c1oc2ccccc2c1-c1ccccc1 | 5.27 | > 25 | 
Cc1cc(=O)oc2c1ccc1oc(C(=O)c3cccc(F)c3)c(-c3ccccc3)c12 | > 25 | 0.29 | 
COc1cccc(C(=O)c2oc3ccc4c(C)cc(=O)oc4c3c2-c2ccccc2)c1 | > 25 | 0.11 | 
Cc1ccc(C(=O)c2oc3ccc4c(C)cc(=O)oc4c3c2-c2ccccc2)cc1 | > 25 | 0.87 | 
COc1ccc(-c2c(C(=O)c3ccccc3)oc3ccc4c(C)cc(=O)oc4c23)cc1 | > 25 | 10.1 | 
O=C(c1ccccc1)c1oc2ccc3c4c(c(=O)oc3c2c1-c1ccccc1)CCCC4 | > 25 | > 25 | 
Cc1cc(=O)oc2c1ccc1oc(C(=O)c3ccccc3)c(-c3ccc(Br)cc3)c12 | > 25 | 0.46 | 
Cc1cc(=O)oc2c1ccc1oc(C(=O)c3ccccc3)c(-c3ccc([N+](=O)[O-])cc3)c12 | > 25 | 0.76 | 
CC(=O)N[C@H]1[C@H]([C@H](O)[C@H](O)CO)OC(C(=O)O)=C[C@@H]1NC(=N)N [ZANAMIVIR] |  | 0.06 | IC50 (Influenza A virus [3]): 0.03 µM; IC50 (Influenza B virus [4]): 0.03 µM; IC50 (Influenza B virus [5]): 0.02 µM; IC50 (Influenza A virus [6]): 0.35 µM; IC50 (Influenza B virus [7]): 0.1 µM
Cc1ccccc1C(=O)c1oc2ccc3c(C)cc(=O)oc3c2c1-c1ccccc1 | > 25 | 6.62 | 
Cc1cc(=O)oc2c1ccc1oc(C(=O)c3cccc(OCCN(C)C)c3)c(-c3ccccc3)c12 | 17.7 | 5.28 | 
COc1cccc(C(=O)c2oc3ccc4c(C)cc(=O)oc4c3c2-c2cccc(Br)c2)c1 | > 25 | 0.09 | 
Cc1cc(=O)oc2c1ccc1oc(C(=O)c3ccccc3)c(-c3ccco3)c12 | > 25 | 0.65 | 
Cc1cccc(-c2c(C(=O)c3ccccc3)oc3ccc4c(C)cc(=O)oc4c23)c1 | > 25 | 0.1 | 
O=C(c1ccccc1)c1oc2ccc3ccccc3c2c1-c1ccccc1 | > 25 | > 25 | 
CCCCCCCCOc1cccc(C(=O)c2oc3ccc4c(C)cc(=O)oc4c3c2-c2ccccc2)c1 | > 25 | 7.97 | 
